From EPA's CvTdb concentration-time database

Experiments:
Rat [1] = assay: concentration in plasma after dosing; details: dosed: Fluorotelomer alcohol 8+2, 40 mg/kg, iv, Male, F344
Rat [2] = assay: concentration in plasma after dosing; details: 3 h; dosed: Fluorotelomer alcohol 8+2; 12 mg/kg; iv; Male; F344
Rat [3] = assay: concentration in kidney after dosing; details: 6 h; dosed: Fluorotelomer alcohol 8+2; 80 mg/kg; oral; Female; Harlan Sprague Dawley
Rat [4] = assay: concentration in brain after dosing; details: 12 h; dosed: Fluorotelomer alcohol 8+2; 80 mg/kg; oral; Female; Harlan Sprague Dawley
Rat [5] = assay: concentration in liver after dosing; details: 6 h; dosed: Fluorotelomer alcohol 8+2; 80 mg/kg; oral; Female; Harlan Sprague Dawley
Rat [6] = assay: concentration in plasma after dosing; details: 0.25 h; dosed: Wyeth-14643; 5.0 mg/kg; oral; Male; Sprague-Dawley
Rat [7] = assay: concentration in plasma after dosing; details: 2 h; dosed: Di-n-butyl phthalate; 100 mg/kg; oral; Male; Sprague-Dawley
Rat [8] = assay: concentration in plasma after dosing; details: 5 min; dosed: Di-n-butyl phthalate; 100 mg/kg; oral; Male; Sprague-Dawley
Rat [9] = assay: concentration in plasma after dosing; details: 1 h; dosed: Di-n-butyl phthalate; 20 mg/kg; iv; Male; Sprague-Dawley
human = assay: concentration in blood after dosing; negative times count back from the end of exposure; details: dosed: trichloroethylene, inhalation
How it was run: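 Sampling and analytical methods are those of each source and frequently went unreported. The concentration-versus-time and amount-versus-time points were compiled from published in vivo toxicokinetic studies and two structured collections. Most were digitised from plot screenshots with WebPlotDigitizer, with others copied from tables, in the reported units.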

Rat [10] = assay: concentration in plasma after dosing; details: 2520 h; dosed: Perfluorodecanoic acid; 2 mg/kg; iv; Male; F344
Rat [11] = assay: concentration in brain after dosing; details: 1848 h; dosed: Perfluorodecanoic acid; 10 mg/kg; oral; Female; Harlan Sprague Dawley
Rat [12] = assay: concentration in heart after dosing; details: 2 h; dosed: Thiodiglycolic Acid; 20 mg/kg; iv; Male; Harlan Sprague Dawley
Rat [13] = assay: concentration in liver after dosing; details: 40 min; dosed: Thiodiglycolic Acid; 20 mg/kg; iv; Male; Harlan Sprague Dawley
Rat [14] = assay: concentration in plasma after dosing; details: 20 min; dosed: Thiodiglycolic Acid; 20 mg/kg; iv; Female; Harlan Sprague Dawley
Rat [15] = assay: concentration in plasma after dosing; details: 3 h; dosed: Thiodiglycolic Acid; 20 mg/kg; iv; Female; Harlan Sprague Dawley
Rat [16] = assay: concentration in heart after dosing; details: 8 h; dosed: Thiodiglycolic Acid; 20 mg/kg; iv; Female; Harlan Sprague Dawley
Rat [17] = assay: concentration in thymus after dosing; details: 10 h; dosed: Thiodiglycolic Acid; 20 mg/kg; iv; Male; F344
Rat [18] = assay: concentration in liver after dosing; details: 4 h; dosed: Thiodiglycolic Acid; 20 mg/kg; iv; Male; Harlan Sprague Dawley
Rat [19] = assay: concentration in liver after dosing; details: 1 h; dosed: Thiodiglycolic Acid; 20 mg/kg; iv; Female; Harlan Sprague Dawley
Rat [20] = assay: concentration in thymus after dosing; details: 40 min; dosed: Bis 2-Chloroethoxy Methane; 20 mg/kg; iv; Female; F344
Rat [21] = assay: concentration in heart after dosing; details: 40 min; dosed: Bis 2-Chloroethoxy Methane; 20 mg/kg; iv; Male; F344
Rat [22] = assay: concentration in heart after dosing; details: 6 h; dosed: Bis 2-Chloroethoxy Methane; 20 mg/kg; iv; Male; F344
Rat [23] = assay: concentration in heart after dosing; details: 2 h; dosed: Bis 2-Chloroethoxy Methane; 20 mg/kg; iv; Female; F344

OCCC(F)(F)C(F)(F)C(F)(F)C(F)(F)C(F)(F)C(F)(F)C(F)(F)C(F)(F)F [Fluorotelomer alcohol 8+2]
Rat [1]
Details	concentration in plasma [ng/mL]
3 h	505
5 min	23200

Details	concentration in brain [ng/g]	concentration in kidney [ng/g]	concentration in liver [ng/g]	concentration in plasma [ng/mL]
Rat [2]	–	–	–	106
Rat [3]	–	834	–	–
Rat [4]	164	–	–	–
Rat [5]	–	–	2430	–

Cc1cccc(Nc2cc(Cl)nc(SCC(=O)O)n2)c1C
Details	concentration in plasma [ng/mL]
Rat [6]	10600

CCCCOC(=O)c1ccccc1C(=O)O [Mono-n-butyl phthalate]
Details	concentration in plasma [ng/mL]
Rat [7]	3520
Rat [8]	1430
Rat [9]	2550

O=C(O)C(Cl)(Cl)Cl [trichloroacetic acid]
concentration in blood [mg/kg], human, duration: 2 hr - 20 min
Details	0 h	0.5 h	1 h	1.5 h	2 h	21 h
1348 mg	3	3.5	3.7	4.1	4.5	13.3
1681 mg	2.8	3.6	3.9	4.5	5.2	13.6
3907 mg	3	3.9	4.5	5.3	5.4	17.8

human
Details	concentration in blood
-1.833 h, 1348 mg, duration: 2 hr - 20 min, during exposure	0.6 mg/kg
-1.833 h, 1681 mg, duration: 2 hr - 20 min, during exposure	0.4 mg/kg
-1.833 h, 3907 mg, duration: 2 hr - 20 min, during exposure	0.7 mg/kg
-1 h, 1348 mg, duration: 2 hr - 20 min, during exposure	1.4 mg/kg
-1 h, 1681 mg, duration: 2 hr - 20 min, during exposure	1.1 mg/kg
-1 h, 3907 mg, duration: 2 hr - 20 min, during exposure	1.6 mg/kg
-0.5 h, 1348 mg, duration: 2 hr - 20 min, during exposure	2.3 mg/kg
-0.5 h, 1681 mg, duration: 2 hr - 20 min, during exposure	1.7 mg/kg
-0.5 h, 3907 mg, duration: 2 hr - 20 min, during exposure	2.3 mg/kg
0.1859 h, 100 ppm, duration: 4 hr, person	3830 ng/mL
0.2626 h, 100 ppm, duration: 4 hr, person	3950 ng/mL
0.4953 h, 100 ppm, duration: 4 hr, person	4150 ng/mL
0.7295 h, 100 ppm, duration: 4 hr, person	3520 ng/mL
1.042 h, 100 ppm, duration: 4 hr, person	4390 ng/mL
2.008 h, 100 ppm, duration: 4 hr, person	4230 ng/mL
2.056 h, 100 ppm, duration: 4 hr, person	4950 ng/mL
4.002 h, 100 ppm, duration: 4 hr, person	5130 ng/mL
4.087 h, 100 ppm, duration: 4 hr, person	5830 ng/mL
5.968 h, 100 ppm, duration: 4 hr, person	6280 ng/mL
6.071 h, 100 ppm, duration: 4 hr, person	5770 ng/mL
8.056 h, 100 ppm, duration: 4 hr, person	6100 ng/mL
8.086 h, 100 ppm, duration: 4 hr, person	6680 ng/mL
10.05 h, 100 ppm, duration: 4 hr, person	6680 ng/mL
10.13 h, 100 ppm, duration: 4 hr, person	7050 ng/mL
12.03 h, 100 ppm, duration: 4 hr, person	7200 ng/mL
12.16 h, 100 ppm, duration: 4 hr, person	7480 ng/mL
14.01 h, 100 ppm, duration: 4 hr, person	7110 ng/mL
14.05 h, 100 ppm, duration: 4 hr, person	7820 ng/mL
16 h, 100 ppm, duration: 4 hr, person	7960 ng/mL
16.01 h, 100 ppm, duration: 4 hr, person	7740 ng/mL
17.81 h, 100 ppm, duration: 4 hr, person	8690 ng/mL
17.98 h, 100 ppm, duration: 4 hr, person	7930 ng/mL
41.89 h, 100 ppm, duration: 4 hr, person	8480 ng/mL
44.06 h, 100 ppm, duration: 4 hr, person	9620 ng/mL
65.95 h, 100 ppm, duration: 4 hr, person	6780 ng/mL
67.63 h, 100 ppm, duration: 4 hr, person	7420 ng/mL
89.84 h, 100 ppm, duration: 4 hr, person	6470 ng/mL
91.02 h, 100 ppm, duration: 4 hr, person	5310 ng/mL
324 s, 100 ppm, duration: 4 hr, person	3160 ng/mL

human, 100 ppm, duration: 4 hr, person, during exposure
Details	concentration in blood [ng/mL]
-3.454 h	294
-3.442 h	210
-3.04 h	620
-2.832 h	741
-1.998 h	1360
-1.982 h	1680
-1.033 h	2270
-0.8992 h	2830

O=C(O)C(F)(F)C(F)(F)C(F)(F)C(F)(F)C(F)(F)C(F)(F)C(F)(F)C(F)(F)C(F)(F)F [Perfluorodecanoic acid]
Details	concentration in brain [ng/g]	concentration in plasma [ng/mL]
Rat [10]	–	209
Rat [11]	680	–

O=C(O)CSCC(=O)O [Thiodiglycolic Acid]
Details	concentration in heart [ng/g]	concentration in liver [ng/g]	concentration in plasma [ng/mL]	concentration in thymus [ng/g]
Rat [12]	1310	–	–	–
Rat [13]	–	176000	–	–
Rat [14]	–	–	11700	–
Rat [15]	–	–	535	–
Rat [16]	376	–	–	–
Rat [17]	–	–	–	477
Rat [18]	–	70900	–	–
Rat [19]	–	60100	–	–

ClCCOCOCCCl [Bis 2-Chloroethoxy Methane]
Details	concentration in heart [ng/g]	concentration in thymus [ng/g]
Rat [20]	–	4150
Rat [21]	7270	–
Rat [22]	19.3	–
Rat [23]	247	–
